Measured values taken from ChEMBL document CHEMBL1128347, “Non-peptidic inhibitors of human leukocyte elastase. 4. Design, synthesis, and in vitro and in vivo activity of a series of beta-carbolinone-containing trifluoromethyl ketones” (J Med Chem, 1995).

How the values were obtained:
Neutrophil elastase = biological target: T1, Neutrophil elastase (Homo sapiens, UniProt P08246); assay: In vitro inhibitory activity against human leukocyte elastase (HLE) mediated hydrolysis of the synthetic substrate MeO-Suc-Ala-Ala-Pro-Val-pNA
T1 sequence (P08246 whole entry): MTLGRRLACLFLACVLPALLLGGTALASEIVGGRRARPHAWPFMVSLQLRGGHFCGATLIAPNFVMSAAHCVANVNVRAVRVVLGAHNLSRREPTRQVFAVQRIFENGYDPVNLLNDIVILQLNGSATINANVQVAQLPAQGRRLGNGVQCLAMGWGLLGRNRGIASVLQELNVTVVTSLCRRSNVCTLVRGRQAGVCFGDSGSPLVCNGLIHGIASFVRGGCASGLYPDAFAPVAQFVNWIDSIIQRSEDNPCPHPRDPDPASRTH

Chymotrypsinogen A [1] = biological target: T2, Chymotrypsinogen A (Bos taurus, UniProt P00766); assay: Inhibitory activity against bovine chymotrypsin
[2] = Ratio of the Ki value towards bovine chymotrypsin to that of HLE.
How it was run: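 Selectivity ratio computed as Ki against bovine pancreatic chymotrypsin divided by Ki against human leukocyte elastase. The elastase Ki came from inhibition of enzyme-catalysed hydrolysis of the chromogenic substrate MeOSuc-Ala-Ala-Pro-Val-pNA.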

Chymotrypsinogen A [3] = biological target: T2, Chymotrypsinogen A; assay: Inhibitory activity against bovine chymotrypsin; No inhibition at the highest concentration tested (>150 uM)
Acetylcholinesterase = Acetylcholinesterase (Electrophorus electricus, UniProt O42275); assay: Inhibitory activity against electric eel Acetylcholinesterase; No inhibition at the highest concentration tested (400 uM)
[4] = biological target: T3, Angiotensin-converting enzyme (Oryctolagus cuniculus, UniProt P12822); assay: Inhibitory activity against rabbit Angiotensin I converting enzyme
T3 sequence (P12822 whole entry): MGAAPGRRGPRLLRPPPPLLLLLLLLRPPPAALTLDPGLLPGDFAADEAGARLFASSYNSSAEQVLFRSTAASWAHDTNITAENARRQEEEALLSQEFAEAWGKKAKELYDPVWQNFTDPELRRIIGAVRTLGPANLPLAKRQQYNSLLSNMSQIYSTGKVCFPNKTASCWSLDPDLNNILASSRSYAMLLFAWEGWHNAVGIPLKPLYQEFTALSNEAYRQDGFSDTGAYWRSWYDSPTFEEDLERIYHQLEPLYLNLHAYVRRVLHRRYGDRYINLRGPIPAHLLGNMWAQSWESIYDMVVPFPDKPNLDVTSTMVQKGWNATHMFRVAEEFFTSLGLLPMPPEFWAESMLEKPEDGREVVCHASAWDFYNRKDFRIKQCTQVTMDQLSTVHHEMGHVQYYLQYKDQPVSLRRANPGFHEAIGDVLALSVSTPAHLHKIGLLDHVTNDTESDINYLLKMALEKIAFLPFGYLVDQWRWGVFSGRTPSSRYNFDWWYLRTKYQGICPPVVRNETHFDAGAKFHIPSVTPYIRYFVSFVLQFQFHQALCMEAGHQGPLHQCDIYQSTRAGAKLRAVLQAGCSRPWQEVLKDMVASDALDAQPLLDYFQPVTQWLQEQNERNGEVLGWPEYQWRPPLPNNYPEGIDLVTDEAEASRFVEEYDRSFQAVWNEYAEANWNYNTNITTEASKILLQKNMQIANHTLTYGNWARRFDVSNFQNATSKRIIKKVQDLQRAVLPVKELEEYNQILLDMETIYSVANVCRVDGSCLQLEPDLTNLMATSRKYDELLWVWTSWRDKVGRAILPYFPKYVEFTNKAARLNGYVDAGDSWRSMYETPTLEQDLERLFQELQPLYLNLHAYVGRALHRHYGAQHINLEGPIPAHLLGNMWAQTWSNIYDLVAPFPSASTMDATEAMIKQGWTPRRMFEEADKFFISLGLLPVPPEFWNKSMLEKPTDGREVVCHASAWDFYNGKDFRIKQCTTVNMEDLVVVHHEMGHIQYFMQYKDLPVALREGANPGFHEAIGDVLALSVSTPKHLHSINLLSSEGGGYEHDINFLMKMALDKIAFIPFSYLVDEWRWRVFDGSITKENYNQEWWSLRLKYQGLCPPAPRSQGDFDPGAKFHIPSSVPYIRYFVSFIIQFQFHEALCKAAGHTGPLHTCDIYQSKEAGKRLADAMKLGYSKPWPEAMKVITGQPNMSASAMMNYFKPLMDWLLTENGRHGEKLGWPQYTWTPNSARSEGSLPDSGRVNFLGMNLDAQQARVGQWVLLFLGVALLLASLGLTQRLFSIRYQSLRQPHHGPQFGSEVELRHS

Serine protease 1 = biological target: T4, Serine protease 1 (Bos taurus, UniProt P00760); assay: Inhibitory activity against bovine trypsin; No inhibition at the highest concentration tested (400 uM)
T4 sequence (P00760 whole entry): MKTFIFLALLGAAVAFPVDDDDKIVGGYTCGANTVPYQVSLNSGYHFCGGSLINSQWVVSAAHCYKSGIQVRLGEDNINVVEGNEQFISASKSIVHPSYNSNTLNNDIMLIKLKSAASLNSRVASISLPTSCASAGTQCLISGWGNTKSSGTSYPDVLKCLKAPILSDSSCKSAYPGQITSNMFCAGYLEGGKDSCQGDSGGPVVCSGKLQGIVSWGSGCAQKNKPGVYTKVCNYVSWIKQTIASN

Prothrombin = Prothrombin (Homo sapiens, UniProt P00734); assay: Inhibitory activity against human thrombin mediated hydrolysis of the synthetic substrate […]; No inhibition at the highest concentration tested (400 uM)
Cathepsin G = biological target: T5, Cathepsin G (Homo sapiens, UniProt P08311); assay: Inhibitory activity against human cathepsin G.
T5 sequence (P08311 whole entry): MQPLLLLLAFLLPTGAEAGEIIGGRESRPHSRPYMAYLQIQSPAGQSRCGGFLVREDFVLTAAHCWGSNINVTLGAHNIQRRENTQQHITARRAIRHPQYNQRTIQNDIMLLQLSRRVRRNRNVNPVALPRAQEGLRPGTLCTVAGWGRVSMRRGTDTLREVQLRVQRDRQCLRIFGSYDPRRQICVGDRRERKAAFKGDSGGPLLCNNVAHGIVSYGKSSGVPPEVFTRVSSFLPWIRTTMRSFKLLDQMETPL

Papain = biological target: T6, Papain (Carica papaya, UniProt P00784); assay: Inhibitory activity against papain; No inhibition at the highest concentration tested (400 uM)
T6 sequence (P00784 whole entry): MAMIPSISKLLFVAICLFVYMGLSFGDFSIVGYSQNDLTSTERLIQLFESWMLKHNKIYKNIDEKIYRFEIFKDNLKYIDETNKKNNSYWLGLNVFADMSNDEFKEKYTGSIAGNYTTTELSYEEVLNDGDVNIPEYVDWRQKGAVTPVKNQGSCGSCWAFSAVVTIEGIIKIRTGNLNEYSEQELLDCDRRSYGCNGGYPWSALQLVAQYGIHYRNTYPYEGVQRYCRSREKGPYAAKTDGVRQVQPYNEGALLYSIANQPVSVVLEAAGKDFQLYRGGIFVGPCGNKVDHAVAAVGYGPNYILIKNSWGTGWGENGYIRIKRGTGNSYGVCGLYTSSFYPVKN

Acetylcholinesterase, sequence (O42275 whole entry): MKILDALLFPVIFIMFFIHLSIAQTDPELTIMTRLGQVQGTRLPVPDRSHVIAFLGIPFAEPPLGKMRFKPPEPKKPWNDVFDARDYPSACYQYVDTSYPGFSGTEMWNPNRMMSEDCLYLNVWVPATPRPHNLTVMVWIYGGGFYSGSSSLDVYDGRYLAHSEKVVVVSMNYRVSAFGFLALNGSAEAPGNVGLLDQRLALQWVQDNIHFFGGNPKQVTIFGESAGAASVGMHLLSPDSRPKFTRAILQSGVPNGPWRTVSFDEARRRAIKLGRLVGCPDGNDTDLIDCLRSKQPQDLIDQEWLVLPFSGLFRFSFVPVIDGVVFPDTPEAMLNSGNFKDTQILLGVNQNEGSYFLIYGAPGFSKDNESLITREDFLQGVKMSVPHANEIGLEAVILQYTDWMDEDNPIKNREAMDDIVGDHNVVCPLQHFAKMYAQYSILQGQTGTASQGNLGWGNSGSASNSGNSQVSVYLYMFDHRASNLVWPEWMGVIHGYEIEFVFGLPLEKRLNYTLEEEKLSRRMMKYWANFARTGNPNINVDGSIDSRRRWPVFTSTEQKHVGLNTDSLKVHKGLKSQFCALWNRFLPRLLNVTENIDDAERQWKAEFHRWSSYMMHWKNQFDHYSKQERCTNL

SMILES | Ki (Neutrophil elastase) | also measured
CC(C)C(NC(=O)Cn1ccc2c3cc(Cl)ccc3nc-2c1O)C(=O)C(F)(F)F (configuration not stated) | 0.21 µM | 
CC(C)C(NC(=O)CN1CCc2c([nH]c3ccccc23)C1=O)C(=O)C(F)(F)F (configuration not stated) | 1.1 µM | 
CC(C)C(NC(=O)Cn1c(-c2ccccc2)cc2c3cccc(C#N)c3nc-2c1O)C(=O)C(F)(F)F (configuration not stated) | 0.0066 µM | Ki (Chymotrypsinogen A [1]): 0.18 µM; Ratio [2]: 27
COc1ccc2[nH]c3c(c2c1)CCN(CC(=O)NC(C(=O)C(F)(F)F)C(C)C)C3=O (configuration not stated) | 1.1 µM | 
CC(C)c1cc2c3ccccc3nc-2c(O)n1CC(=O)NC(C(=O)C(F)(F)F)C(C)C (configuration not stated) | 0.054 µM | Ki (Chymotrypsinogen A [1]): 1.1 µM; Ratio [2]: 20
COC(=O)Oc1cccc2c3cc(-c4ccccc4)n(CC(=O)NC(C(=O)C(F)(F)F)C(C)C)c(O)c-3nc12 (configuration not stated) | 0.024 µM | 
CC(C)c1cc2c3cccc(C(=O)O)c3nc-2c(O)n1CC(=O)NC(C(=O)C(F)(F)F)C(C)C (configuration not stated) | 0.019 µM | 
CC(C)C(NC(=O)Cn1ccc2c3cccc(C(N)=O)c3nc-2c1O)C(=O)C(F)(F)F (configuration not stated) | 0.73 µM | 
CC(C)C(NC(=O)Cn1ccc2c3ccccc3nc-2c1O)C(=O)C(F)(F)F (configuration not stated) | 0.29 µM | Ki (Chymotrypsinogen A [3]): No inhibition
COP(=O)(OC)c1cccc2c3cc(-c4ccccc4)n(CC(=O)NC(C(=O)C(F)(F)F)C(C)C)c(O)c-3nc12 (configuration not stated) | 0.052 µM | Ki (Chymotrypsinogen A [1]): 26 µM; Ratio [2]: 500
CC(C)C(NC(=O)Cn1ccc2c3ccc(C(=O)O)cc3nc-2c1O)C(=O)C(F)(F)F (configuration not stated) | 0.51 µM | 
CC(C)C(NC(=O)Cn1c(-c2ccccc2)cc2c3cccc(O)c3nc-2c1O)C(=O)C(F)(F)F (configuration not stated) | 0.0067 µM | 
CC(C)C(NC(=O)Cn1c(-c2ccccc2)cc2c3cccc(OS(C)(=O)=O)c3nc-2c1O)C(=O)C(F)(F)F (configuration not stated) | 0.015 µM | 
CC(C)C(NC(=O)CN1CCc2c([nH]c3ccc(Cl)cc23)C1=O)C(=O)C(F)(F)F (configuration not stated) | 1 µM | 
CCOC(=O)c1cccc2c3ccn(CC(=O)NC(C(=O)C(F)(F)F)C(C)C)c(O)c-3nc12 (configuration not stated) | 2.5 µM | 
CC(C)C(NC(=O)Cn1c(-c2ccccc2)cc2c3ccccc3nc-2c1O)C(=O)C(F)(F)F (configuration not stated) | 0.0061 µM | Ki (Chymotrypsinogen A [1]): 0.43 µM; Ratio [2]: 70
CCOC(=O)c1ccc2c3ccn(CC(=O)NC(C(=O)C(F)(F)F)C(C)C)c(O)c-3nc2c1 (configuration not stated) | 0.34 µM | 
CC(C)C(NC(=O)Cn1c(-c2ccccc2)cc2c3cccc(C(=O)O)c3nc-2c1O)C(=O)C(F)(F)F (configuration not stated) |  | Ki (Chymotrypsinogen A [1]): 43 µM
COC(=O)c1cccc2c3cc(-c4ccccc4)n(CC(=O)NC(C(=O)C(F)(F)F)C(C)C)c(O)c-3nc12 (configuration not stated) | 0.13 µM | 
CC(C)C(NC(=O)CN1CCc2c([nH]c3c(C(=O)O)cccc23)C1=O)C(=O)C(F)(F)F (configuration not stated) | 0.027 µM | 
CC(C)C(NC(=O)Cn1c(-c2ccccc2)cc2c3cccc(C=O)c3nc-2c1O)C(=O)C(F)(F)F (configuration not stated) | 0.0049 µM | 
COc1ccc2nc3c(O)n(CC(=O)NC(C(=O)C(F)(F)F)C(C)C)ccc-3c2c1 (configuration not stated) | 0.35 µM | 
COc1cccc2c3cc(-c4ccccc4)n(CC(=O)NC(C(=O)C(F)(F)F)C(C)C)c(O)c-3nc12 (configuration not stated) | 0.017 µM | 
CC(C)C(NC(=O)Cn1ccc2c3cccc(C(=O)O)c3nc-2c1O)C(=O)C(F)(F)F (configuration not stated) | 0.022 µM | Ki (Acetylcholinesterase): No inhibition; Ki [4]: 94 µM; Ki (Serine protease 1): No inhibition; Ki (Prothrombin): No inhibition; Ki (Chymotrypsinogen A [3]): No inhibition; Ki (Cathepsin G): 130 µM; Ki (Papain): No inhibition
COP(=O)(OC)c1ccc2nc3c(O)n(CC(=O)NC(C(=O)C(F)(F)F)C(C)C)c(-c4ccccc4)cc-3c2c1 (configuration not stated) | 0.0096 µM | 
CC(C)c1cc2c3cccc(C#N)c3nc-2c(O)n1CC(=O)NC(C(=O)C(F)(F)F)C(C)C (configuration not stated) | 0.028 µM | 
